Reference: ChEMBL document CHEMBL3046406, “Herbicidal potential of ophiobolins produced by Drechslera gigantea” (2006)
Activity calls are given as the source filed them. No cut-off for these calls is given here.

Each compound was assayed on Digitaria sanguinalis (assay: Herbicidal activity against Digitaria sanguinalis (hairy crabgrass) assessed as diameter of leaf necrosis at 50 ug/ml measured after 2 days post compound treatment by leaf puncture assay).
Format: functional
How it was run: (§1)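 Detached leaf segments (about 5 cm) from young greenhouse-grown plants, each with a superficial puncture lesion (0.5 mm) made by glass capillary. Compound dissolved in DMSO, diluted with distilled water (final DMSO 2%), 8 µL droplet applied. Segments held on moist filter paper at 25 °C under continuous fluorescent light (10000 lux). DMSO droplets as control. Necrosis scored visually on a 0–3 scale at day 2.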
In the case of `CC(C)=C[C@H]1C[C@H](C)[C@]2(CC[C@]3(C)C[C@H]4[C@H](C(=O)C[C@@]4(C)O)/C(C=O)=C\C[C@H]32)O1` [OPHIOBOLIN A], the Activity is reported as >3 mm.

The compounds below were run on Avena sterilis subsp. ludoviciana (assay: Herbicidal activity against Avena sterilis subsp. ludoviciana assessed as diameter of leaf necrosis at 100 ug/ml measured after 2 days post compound treatment by leaf puncture assay).
Format: functional
How it was run: as §1
`CC(C)=C[C@H]1C[C@H](C)[C@]2(CC[C@]3(C)C[C@H]4[C@H](C(=O)C[C@@]4(C)O)/C(C=O)=C\C[C@H]32)O1` [OPHIOBOLIN A] was tested, and the Activity was >3 mm.

These compounds were tested on Diplotaxis erucoides (assay: Herbicidal activity against Diplotaxis erucoides assessed as diameter of leaf necrosis at 250 ug/ml measured after 2 days post compound treatment by leaf puncture assay).
Format: functional
How it was run: as §1
Work on `CC(C)=C[C@H]1C[C@H](C)[C@]2(CC[C@]3(C)C[C@H]4[C@H](C(=O)C[C@@]4(C)O)/C(C=O)=C\C[C@H]32)O1` [OPHIOBOLIN A] yielded an Activity of 2 mm.

The compounds below were run on Oloptum miliaceum (assay: Herbicidal activity against Piptatherum miliaceum assessed as diameter of leaf necrosis at 50 ug/ml measured after 2 days post compound treatment by leaf puncture assay).
Format: functional
How it was run: as §1
For `CC(C)=C[C@H]1C[C@H](C)[C@]2(CC[C@]3(C)C[C@H]4[C@H](C(=O)C[C@@]4(C)O)/C(C=O)=C\C[C@H]32)O1` [OPHIOBOLIN A], the Activity was 1 mm.

These compounds were tested on Setaria viridis (assay: Herbicidal activity against Setaria viridis assessed as diameter of leaf necrosis at 250 ug/ml measured after 2 days post compound treatment by leaf puncture assay).
Format: functional
How it was run: as §1
With `CC(C)=C[C@H]1C[C@H](C)[C@]2(CC[C@]3(C)C[C@H]4[C@H](C(=O)C[C@@]4(C)O)/C(C=O)=C\C[C@H]32)O1` [OPHIOBOLIN A] the Activity was >3 mm.

The compounds below were run on Avena sterilis subsp. ludoviciana (assay: Herbicidal activity against Avena sterilis subsp. ludoviciana assessed as diameter of leaf necrosis at 50 ug/ml measured after 2 days post compound treatment by leaf puncture assay).
Format: functional
How it was run: as §1
`CC(C)=C[C@H]1C[C@H](C)[C@]2(CC[C@]3(C)C[C@H]4[C@H](C(=O)C[C@@]4(C)O)/C(C=O)=C\C[C@H]32)O1` [OPHIOBOLIN A] was tested, and the Activity was >3 mm.

The compounds below were run on Bromus sterilis (assay: Herbicidal activity against Bromus sterilis assessed as diameter of leaf necrosis at 100 ug/ml measured after 2 days post compound treatment by leaf puncture assay).
Format: functional
How it was run: as §1
`CC(C)=C[C@H]1C[C@H](C)[C@]2(CC[C@]3(C)C[C@H]4[C@H](C(=O)C[C@@]4(C)O)/C(C=O)=C\C[C@H]32)O1` [OPHIOBOLIN A] gave an Activity of 2 mm.

Each compound was assayed on Cynodon dactylon (assay: Herbicidal activity against Cynodon dactylon assessed as diameter of leaf necrosis at 50 ug/ml measured after 2 days post compound treatment by leaf puncture assay).
Format: functional
How it was run: as §1
`CC(C)=C[C@H]1C[C@H](C)[C@]2(CC[C@]3(C)C[C@H]4[C@H](C(=O)C[C@@]4(C)O)/C(C=O)=C\C[C@H]32)O1` [OPHIOBOLIN A] was tested, and the Activity was “inactive”.

These compounds were tested on Avena sterilis subsp. ludoviciana (assay: Herbicidal activity against Avena sterilis subsp. ludoviciana assessed as diameter of leaf necrosis at 250 ug/ml measured after 2 days post compound treatment by leaf puncture assay).
Format: functional
How it was run: as §1
In the case of `CC(C)=C[C@H]1C[C@H](C)[C@]2(CC[C@]3(C)C[C@H]4[C@H](C(=O)C[C@@]4(C)O)/C(C=O)=C\C[C@H]32)O1` [OPHIOBOLIN A], the Activity is reported as >3 mm.

These compounds were tested on Sonchus oleraceus (assay: Herbicidal activity against Sonchus oleraceus assessed as diameter of leaf necrosis at 50 ug/ml measured after 2 days post-compound treatment by leaf puncture assay).
Format: functional
How it was run: as §1
`CC(C)=C[C@H]1C[C@H](C)[C@]2(CC[C@]3(C)C[C@H]4[C@H](C(=O)C[C@@]4(C)O)/C(C=O)=C\C[C@H]32)O1` [OPHIOBOLIN A] was tested, and the Activity was >3 mm.

The compounds below were run on Convolvulus arvensis (assay: Herbicidal activity against Convolvulus arvensis assessed as diameter of leaf necrosis at 250 ug/ml measured after 2 days post compound treatment by leaf puncture assay).
Format: functional
How it was run: as §1
With `CC(C)=C[C@H]1C[C@H](C)[C@]2(CC[C@]3(C)C[C@H]4[C@H](C(=O)C[C@@]4(C)O)/C(C=O)=C\C[C@H]32)O1` [OPHIOBOLIN A] the Activity was 2 mm.

Each compound was assayed on Setaria viridis (assay: Herbicidal activity against Setaria viridis assessed as diameter of leaf necrosis at 50 ug/ml measured after 2 days post compound treatment by leaf puncture assay).
Format: functional
How it was run: as §1
With `CC(C)=C[C@H]1C[C@H](C)[C@]2(CC[C@]3(C)C[C@H]4[C@H](C(=O)C[C@@]4(C)O)/C(C=O)=C\C[C@H]32)O1` [OPHIOBOLIN A] the Activity was >3 mm.

What follows are compounds tested on Phalaris canariensis (assay: Herbicidal activity against Phalaris canariensis assessed as diameter of leaf necrosis at 100 ug/ml measured after 2 days post compound treatment by leaf puncture assay).
Format: functional
How it was run: as §1
`CC(C)=C[C@H]1C[C@H](C)[C@]2(CC[C@]3(C)C[C@H]4[C@H](C(=O)C[C@@]4(C)O)/C(C=O)=C\C[C@H]32)O1` [OPHIOBOLIN A] was tested, and the Activity was >3 mm.

These compounds were tested on Bromus sterilis (assay: Herbicidal activity against Bromus sterilis assessed as diameter of leaf necrosis at 50 ug/ml measured after 2 days post compound treatment by leaf puncture assay).
Format: functional
How it was run: as §1
Compound `CC(C)=C[C@H]1C[C@H](C)[C@]2(CC[C@]3(C)C[C@H]4[C@H](C(=O)C[C@@]4(C)O)/C(C=O)=C\C[C@H]32)O1` [OPHIOBOLIN A] has an Activity of 1 mm.

Each compound was assayed on Echinochloa crus-galli (assay: Herbicidal activity against Echinochloa crus-galli (barnyard grass) assessed as diameter of leaf necrosis at 100 ug/ml measured after 2 days post compound treatment by leaf puncture assay).
Format: functional
How it was run: as §1
In the case of `CC(C)=C[C@H]1C[C@H](C)[C@]2(CC[C@]3(C)C[C@H]4[C@H](C(=O)C[C@@]4(C)O)/C(C=O)=C\C[C@H]32)O1` [OPHIOBOLIN A], the Activity is reported as >3 mm.

The compounds below were run on Oloptum miliaceum (assay: Herbicidal activity against Piptatherum miliaceum assessed as diameter of leaf necrosis at 100 ug/ml measured after 2 days post compound treatment by leaf puncture assay).
Format: functional
How it was run: as §1
Work on `CC(C)=C[C@H]1C[C@H](C)[C@]2(CC[C@]3(C)C[C@H]4[C@H](C(=O)C[C@@]4(C)O)/C(C=O)=C\C[C@H]32)O1` [OPHIOBOLIN A] yielded an Activity of 2 mm.

What follows are compounds tested on Digitaria sanguinalis (assay: Herbicidal activity against Digitaria sanguinalis (hairy crabgrass) assessed as diameter of leaf necrosis at 250 ug/ml measured after 2 days post compound treatment by leaf puncture assay).
Format: functional
How it was run: as §1
`CC(C)=C[C@H]1C[C@H](C)[C@]2(CC[C@]3(C)C[C@H]4[C@H](C(=O)C[C@@]4(C)O)/C(C=O)=C\C[C@H]32)O1` [OPHIOBOLIN A] was tested, and the Activity was >3 mm.

What follows are compounds tested on Chenopodium album (assay: Herbicidal activity against Chenopodium album assessed as diameter of leaf necrosis at 50 ug/ml measured after 2 days post compound treatment by leaf puncture assay).
Format: functional
How it was run: as §1
`CC(C)=C[C@H]1C[C@H](C)[C@]2(CC[C@]3(C)C[C@H]4[C@H](C(=O)C[C@@]4(C)O)/C(C=O)=C\C[C@H]32)O1` [OPHIOBOLIN A] was tested, and the Activity was 2 mm.

These compounds were tested on Diplotaxis erucoides (assay: Herbicidal activity against Diplotaxis erucoides assessed as diameter of leaf necrosis at 100 ug/ml measured after 2 days post compound treatment by leaf puncture assay).
Format: functional
How it was run: as §1
`CC(C)=C[C@H]1C[C@H](C)[C@]2(CC[C@]3(C)C[C@H]4[C@H](C(=O)C[C@@]4(C)O)/C(C=O)=C\C[C@H]32)O1` [OPHIOBOLIN A] showed an Activity of 2 mm.

What follows are compounds tested on Amaranthus retroflexus (assay: Herbicidal activity against Amaranthus retroflexus assessed as diameter of leaf necrosis at 50 ug/ml measured after 2 days post compound treatment by leaf puncture assay).
Format: functional
How it was run: as §1
`CC(C)=C[C@H]1C[C@H](C)[C@]2(CC[C@]3(C)C[C@H]4[C@H](C(=O)C[C@@]4(C)O)/C(C=O)=C\C[C@H]32)O1` [OPHIOBOLIN A] showed an Activity of 2 mm.
